Data: article PMC2957851 (ACS Chemical Neuroscience, 2010)
“Also recorded” adds a separate entry of the source. One block for each compound: values may come before it.

What was measured:
rat mGlu5 [1] = target: T1, rat mGlu5 (Rattus norvegicus, UniProt P31424); experiment: Antagonist; type: cell-based; conditions: 10 μM test compound
How it was run: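 HEK293 cells stably expressing rat mGlu5 were plated in glutamate/glutamine-free medium 24 h ahead. Cells were loaded with 2 μM Fluo4-AM in HBSS with 2.5 mM probenecid and 20 mM HEPES, pH 7.4, for 45 min at 37 °C. Vehicle or 10 μM test compound went in at 19 s, then ~EC80 glutamate at 109 s. Fluorescence was read for 160 s and normalized to the 100 μM glutamate maximum. Three experiments were run in triplicate, mean ± SEM.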

F585I/rmGlu5 = F585I/rmGlu5 (Rattus norvegicus, UniProt P31424, F585I); type: cell-based; conditions: VU0357121 at 1 μM; transiently transfected HEK293
How it was run: (§1)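 HEK293 cells were transiently transfected with mutant rat mGlu5 cDNA using FuGENE 6, plated the next day and assayed the following day. Cells were Fluo4-AM loaded in HBSS/HEPES/probenecid at pH 7.4. Vehicle or a fixed 1 μM PAM was added, then increasing glutamate. Calcium fluorescence was read for 160 s. Glutamate concentration–response curves were fitted by nonlinear regression to compare EC50 values.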

rmGlu5 = conditions: CHO or HEK293 cells expressing rmGlu5; cited from earlier work
A809V/rmGlu5 = A809V/rmGlu5 (Rattus norvegicus, UniProt P31424, A809V); type: cell-based; conditions: VU0357121 at 1 μM; transiently transfected HEK293
How it was run: as §1

rat mGlu1 = rat mGlu1 (Rattus norvegicus, UniProt P23385); experiment: Selectivity fold-shift, calcium assay in HEK293 cells expressing mGlu1; type: cell-based; conditions: 30 μM test compound
How it was run: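 HEK293 cells stably expressing rat mGlu1, handled as for mGlu5 cells: plated in glutamate/glutamine-free medium, loaded with 2 μM Fluo4-AM (45 min, 37 °C, pH 7.4, with probenecid). Vehicle or 30 μM test compound added, then increasing glutamate concentrations. Fluo-4 fluorescence read on FlexStation over 160 s. Concentration-response curves fit by nonlinear regression.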

rat mGlu5 [2] = target: T1, rat mGlu5; experiment: Single-point PAM screen, potentiation of EC20 glutamate calcium response; type: cell-based; conditions: 1 μM test compound
How it was run: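 HEK293 cells stably expressing rat mGlu5 were plated at 30,000/well in glutamate/glutamine-free medium about 24 h ahead. Cells were loaded with 2 μM Fluo4-AM for 45 min at 37 °C in HBSS/HEPES/probenecid (pH 7.4). Vehicle or 1 μM test compound was added at 19 s, then glutamate at EC20 at 109 s. Fluorescence recorded for 160 s.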

rat mGlu8 = rat mGlu8 (Rattus norvegicus, UniProt P70579); experiment: Selectivity fold-shift, GIRK thallium flux in HEK/GIRK cells; type: cell-based; conditions: 30 μM test compound
How it was run: (§2)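 HEK cell lines expressing GIRK plus rat mGlu2, 3, 4, 7 or 8 or human mGlu6 were plated overnight at 37 °C. Cells were loaded with 1 μM Fluozin2-AM for 1 h at room temperature. Vehicle or 30 μM test compound was added, then varying glutamate 2.5 min later in thallium buffer (12 mM thallium sulfate). Glutamate curves were fitted by nonlinear regression. Three experiments were run in duplicate or triplicate, mean ± SEM.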

rat mGlu3 = rat mGlu3 (Rattus norvegicus, UniProt P31422); experiment: as above; type: cell-based; conditions: 30 μM test compound
How it was run: as §2

rat mGlu4 = rat mGlu4 (Rattus norvegicus, UniProt P31423); experiment: as above; type: cell-based; conditions: 30 μM test compound
How it was run: as §2

rat mGlu5 [3] = target: T1, rat mGlu5; type: cell-based
How it was run: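 Rat mGlu5 HEK293 stable cells, plated at 30,000/well in glutamate/glutamine-free medium (dialysed FBS) ≥24 h. Loaded 45 min at 37 °C with 2 μM Fluo4-AM in HBSS, 20 mM HEPES, 2.5 mM probenecid, pH 7.4. Increasing test compound added at 19 s, EC20 glutamate at 109 s. Fluorescence read for 160 s. EC50 from curve fits.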

rat mGlu7 = rat mGlu7 (Rattus norvegicus, UniProt P35400); experiment: Selectivity fold-shift, GIRK thallium flux in HEK/GIRK cells; type: cell-based; conditions: 30 μM test compound
How it was run: as §2

human mGlu6 = human mGlu6 (Homo sapiens, UniProt O15303); experiment: as above; type: cell-based; conditions: 30 μM test compound
How it was run: as §2

rat mGlu2 = rat mGlu2 (Rattus norvegicus, UniProt P31421); experiment: as above; type: cell-based; conditions: 30 μM test compound
How it was run: as §2

Solubility in assay = type: physicochemical; conditions: above 30 μM in assay
rat mGlu5 [4] = target: T1, rat mGlu5; type: cell-based; conditions: VU0365396 30 μM, EC20 glutamate
rat mGlu5 [5] = target: T1, rat mGlu5; type: cell-based; conditions: 10 μM test compound with VU0357121 50 nM, EC20 glutamate
How it was run: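 Same Fluo4 calcium-flux protocol in rat mGlu5 HEK293 cells. Test compound (10 μM) or vehicle co-applied with reference mGlu5 PAM (50 nM) from one 4× solution, followed by EC20 glutamate. Fluorescence recorded 160 s. Groups compared with EC20 + PAM + vehicle control by one-way ANOVA with Dunnett's test.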

A809V/rmGlu5, sequence (P31424 21-1203 A809V): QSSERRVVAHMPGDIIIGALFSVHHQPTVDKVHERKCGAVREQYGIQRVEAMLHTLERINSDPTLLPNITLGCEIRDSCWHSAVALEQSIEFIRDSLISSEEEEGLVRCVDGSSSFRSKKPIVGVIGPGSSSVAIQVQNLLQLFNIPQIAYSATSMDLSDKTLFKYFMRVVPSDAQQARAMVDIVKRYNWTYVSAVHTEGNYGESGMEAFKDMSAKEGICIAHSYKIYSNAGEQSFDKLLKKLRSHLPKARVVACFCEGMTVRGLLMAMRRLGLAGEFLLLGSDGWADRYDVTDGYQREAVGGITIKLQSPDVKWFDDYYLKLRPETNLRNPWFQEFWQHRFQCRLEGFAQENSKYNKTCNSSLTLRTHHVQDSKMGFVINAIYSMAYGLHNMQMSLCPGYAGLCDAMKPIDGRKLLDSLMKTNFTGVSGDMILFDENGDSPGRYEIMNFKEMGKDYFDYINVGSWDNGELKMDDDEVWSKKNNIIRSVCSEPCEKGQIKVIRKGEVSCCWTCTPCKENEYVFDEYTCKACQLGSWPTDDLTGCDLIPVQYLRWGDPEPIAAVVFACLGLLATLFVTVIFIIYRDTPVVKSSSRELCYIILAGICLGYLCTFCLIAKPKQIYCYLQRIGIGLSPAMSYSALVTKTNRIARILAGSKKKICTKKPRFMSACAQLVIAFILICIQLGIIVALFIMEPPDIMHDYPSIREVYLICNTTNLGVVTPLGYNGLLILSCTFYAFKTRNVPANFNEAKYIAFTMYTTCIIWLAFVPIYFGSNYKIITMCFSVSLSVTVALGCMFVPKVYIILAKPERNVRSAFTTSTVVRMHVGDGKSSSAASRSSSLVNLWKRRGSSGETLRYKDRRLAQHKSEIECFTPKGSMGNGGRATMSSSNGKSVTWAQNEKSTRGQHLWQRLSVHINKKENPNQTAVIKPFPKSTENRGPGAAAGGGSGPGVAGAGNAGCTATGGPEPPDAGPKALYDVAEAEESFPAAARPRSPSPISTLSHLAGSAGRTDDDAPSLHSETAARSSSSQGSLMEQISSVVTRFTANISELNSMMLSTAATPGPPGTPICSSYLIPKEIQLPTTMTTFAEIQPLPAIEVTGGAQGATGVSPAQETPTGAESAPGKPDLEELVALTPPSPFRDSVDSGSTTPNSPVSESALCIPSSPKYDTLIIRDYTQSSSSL
T1 sequence (P31424 21-1203): as the sequence (P31424 21-1203 A809V) above, with V789A counted along it
F585I/rmGlu5, sequence (P31424 21-1203 F585I): as the sequence (P31424 21-1203 A809V) above, with F565I, V789A counted along it
rat mGlu8, sequence (P70579 34-908): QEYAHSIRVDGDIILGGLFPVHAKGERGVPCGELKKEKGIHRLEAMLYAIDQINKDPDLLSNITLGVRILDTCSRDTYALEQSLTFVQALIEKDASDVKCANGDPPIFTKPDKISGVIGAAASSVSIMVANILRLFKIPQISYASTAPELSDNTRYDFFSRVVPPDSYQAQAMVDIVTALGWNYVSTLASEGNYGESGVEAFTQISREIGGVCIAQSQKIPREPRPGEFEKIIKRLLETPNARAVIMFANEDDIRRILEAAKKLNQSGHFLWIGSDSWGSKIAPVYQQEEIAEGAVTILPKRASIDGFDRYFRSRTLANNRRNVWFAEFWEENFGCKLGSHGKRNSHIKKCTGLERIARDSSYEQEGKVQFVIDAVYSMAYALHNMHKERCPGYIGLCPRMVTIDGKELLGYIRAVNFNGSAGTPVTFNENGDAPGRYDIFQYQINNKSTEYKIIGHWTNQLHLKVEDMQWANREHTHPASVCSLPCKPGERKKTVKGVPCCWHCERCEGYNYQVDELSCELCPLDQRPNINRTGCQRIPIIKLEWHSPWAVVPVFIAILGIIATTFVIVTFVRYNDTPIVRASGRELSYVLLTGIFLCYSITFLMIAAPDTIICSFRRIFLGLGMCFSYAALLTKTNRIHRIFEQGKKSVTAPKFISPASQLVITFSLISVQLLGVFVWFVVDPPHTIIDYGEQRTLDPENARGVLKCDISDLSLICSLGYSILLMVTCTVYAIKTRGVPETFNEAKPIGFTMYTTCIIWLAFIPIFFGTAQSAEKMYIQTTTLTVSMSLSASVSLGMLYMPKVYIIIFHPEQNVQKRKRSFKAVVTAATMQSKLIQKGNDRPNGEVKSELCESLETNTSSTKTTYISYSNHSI
rat mGlu4, sequence (P31423 33-912): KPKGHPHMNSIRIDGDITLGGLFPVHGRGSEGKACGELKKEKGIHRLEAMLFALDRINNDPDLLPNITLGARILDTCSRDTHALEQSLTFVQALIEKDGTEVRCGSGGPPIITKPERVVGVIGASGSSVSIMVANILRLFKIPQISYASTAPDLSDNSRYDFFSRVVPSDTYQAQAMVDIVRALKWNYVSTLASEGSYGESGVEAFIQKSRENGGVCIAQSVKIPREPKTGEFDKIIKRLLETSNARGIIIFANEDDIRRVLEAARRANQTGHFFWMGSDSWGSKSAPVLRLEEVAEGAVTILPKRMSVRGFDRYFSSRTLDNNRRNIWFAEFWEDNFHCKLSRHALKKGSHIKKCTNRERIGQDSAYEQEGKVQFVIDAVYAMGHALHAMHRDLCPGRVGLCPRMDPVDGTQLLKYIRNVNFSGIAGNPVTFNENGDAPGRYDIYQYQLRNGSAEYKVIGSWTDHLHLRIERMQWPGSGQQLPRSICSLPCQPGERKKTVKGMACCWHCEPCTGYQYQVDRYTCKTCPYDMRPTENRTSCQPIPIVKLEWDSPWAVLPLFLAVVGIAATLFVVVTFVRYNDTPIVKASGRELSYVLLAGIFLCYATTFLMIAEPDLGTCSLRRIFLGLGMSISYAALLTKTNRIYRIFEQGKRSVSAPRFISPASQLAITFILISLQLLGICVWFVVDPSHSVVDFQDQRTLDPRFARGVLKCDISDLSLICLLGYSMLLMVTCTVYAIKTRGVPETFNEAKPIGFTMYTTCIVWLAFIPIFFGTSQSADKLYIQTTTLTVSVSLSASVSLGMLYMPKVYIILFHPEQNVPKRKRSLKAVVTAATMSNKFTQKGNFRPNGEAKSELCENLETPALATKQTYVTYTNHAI
rat mGlu7, sequence (P35400 35-915): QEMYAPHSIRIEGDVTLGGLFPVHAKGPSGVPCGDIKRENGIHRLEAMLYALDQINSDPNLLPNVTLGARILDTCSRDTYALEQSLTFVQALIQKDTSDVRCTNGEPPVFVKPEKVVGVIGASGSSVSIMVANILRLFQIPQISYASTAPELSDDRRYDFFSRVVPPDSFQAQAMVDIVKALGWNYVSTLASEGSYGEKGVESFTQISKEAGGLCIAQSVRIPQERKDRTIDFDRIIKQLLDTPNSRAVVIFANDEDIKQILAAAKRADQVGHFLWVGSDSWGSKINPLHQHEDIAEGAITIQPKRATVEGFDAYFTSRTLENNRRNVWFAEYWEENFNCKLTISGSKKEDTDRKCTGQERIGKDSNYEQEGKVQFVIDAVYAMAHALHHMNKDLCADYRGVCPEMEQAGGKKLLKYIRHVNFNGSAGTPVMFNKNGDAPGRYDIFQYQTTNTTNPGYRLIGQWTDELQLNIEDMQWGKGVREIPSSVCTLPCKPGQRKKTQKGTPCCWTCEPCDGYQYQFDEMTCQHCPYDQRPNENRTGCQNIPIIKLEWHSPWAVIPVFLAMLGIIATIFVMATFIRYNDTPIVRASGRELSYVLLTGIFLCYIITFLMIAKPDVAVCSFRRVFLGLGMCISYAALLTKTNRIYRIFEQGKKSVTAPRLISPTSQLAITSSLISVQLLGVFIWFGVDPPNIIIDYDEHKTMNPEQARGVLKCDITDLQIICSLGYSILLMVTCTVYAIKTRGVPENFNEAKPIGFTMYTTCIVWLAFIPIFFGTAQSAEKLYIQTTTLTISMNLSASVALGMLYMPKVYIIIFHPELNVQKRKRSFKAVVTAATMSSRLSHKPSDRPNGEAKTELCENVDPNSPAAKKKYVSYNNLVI
rat mGlu1, sequence (P23385 19-1199): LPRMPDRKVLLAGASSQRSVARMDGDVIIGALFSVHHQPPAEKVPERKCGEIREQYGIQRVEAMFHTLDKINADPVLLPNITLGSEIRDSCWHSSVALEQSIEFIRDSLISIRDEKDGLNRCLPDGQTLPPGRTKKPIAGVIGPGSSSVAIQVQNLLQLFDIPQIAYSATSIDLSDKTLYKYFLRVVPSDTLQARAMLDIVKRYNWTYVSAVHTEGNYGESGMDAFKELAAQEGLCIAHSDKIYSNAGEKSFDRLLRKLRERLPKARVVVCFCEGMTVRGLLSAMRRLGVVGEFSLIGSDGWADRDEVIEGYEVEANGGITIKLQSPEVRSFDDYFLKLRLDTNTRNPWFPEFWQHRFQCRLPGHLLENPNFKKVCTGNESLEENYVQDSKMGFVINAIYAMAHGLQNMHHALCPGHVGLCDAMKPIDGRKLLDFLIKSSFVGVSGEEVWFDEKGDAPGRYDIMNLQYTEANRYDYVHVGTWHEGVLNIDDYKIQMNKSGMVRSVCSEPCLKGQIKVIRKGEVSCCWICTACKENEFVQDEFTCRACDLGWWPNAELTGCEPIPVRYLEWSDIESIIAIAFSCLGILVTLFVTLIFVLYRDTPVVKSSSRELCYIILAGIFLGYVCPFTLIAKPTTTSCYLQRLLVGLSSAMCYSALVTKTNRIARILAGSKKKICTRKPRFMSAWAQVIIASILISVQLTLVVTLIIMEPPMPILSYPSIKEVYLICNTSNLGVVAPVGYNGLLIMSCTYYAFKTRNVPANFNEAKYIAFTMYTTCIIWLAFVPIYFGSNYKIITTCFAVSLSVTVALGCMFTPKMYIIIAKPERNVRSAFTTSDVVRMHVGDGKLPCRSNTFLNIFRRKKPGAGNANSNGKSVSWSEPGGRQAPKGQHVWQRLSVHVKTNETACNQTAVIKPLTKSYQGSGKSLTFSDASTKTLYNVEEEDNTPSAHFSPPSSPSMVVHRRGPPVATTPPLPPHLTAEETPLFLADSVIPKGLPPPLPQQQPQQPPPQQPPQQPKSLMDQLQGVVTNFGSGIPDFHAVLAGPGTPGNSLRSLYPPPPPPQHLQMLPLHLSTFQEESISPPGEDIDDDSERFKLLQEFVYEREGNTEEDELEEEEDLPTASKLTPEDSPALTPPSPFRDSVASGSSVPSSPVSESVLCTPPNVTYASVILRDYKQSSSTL

- inhibition of the effect of EC80 glutamate on mGlu5 (rat mGlu5 [1]): blockade
Compound: Cc1cccc(C#Cc2ccccc2)n1 [MPEP, 2-methyl-6(phenylethynyl)pyridine, reference compound]

- PAM response at the F585I/rmGlu5 mutant (F585I/rmGlu5): is lost
- PAM response at the A809V/rmGlu5 mutant (A809V/rmGlu5): but not CPPHA is lost
Compound: O=C(Nc1ccc(Cl)cc1CN1C(=O)c2ccccc2C1=O)c1ccccc1O [CPPHA, N-{4-chloro-2-[(1,3-dioxo-1,3-dihydro-2H-isoindol-2-yl)methyl]phenyl}-2-hydroxybenzamide]
- intrinsic agonist activity at rmGlu5 (rmGlu5): have no effect on mGlu5 alone

Compound: N#Cc1cccc(C(=O)Nc2cc(-c3ccccc3)nn2-c2ccccc2)c1 [CDPPB, 3-cyano-N-(1,3-diphenyl-1H-pyrazol-5-yl)benzamide]
- intrinsic agonist activity at rmGlu5 (rmGlu5): display intrinsic agonist activity at moderate to high concentrations

Compound: O=C(c1ccc(F)cc1)N1CCC[C@H](c2nc(-c3ccccn3)no2)C1 [(S)-FPOPM, (S)-(4-fluorophenyl)(3-(3-(pyridin-2-yl)-1,2,4-oxadiazol-5-yl)piperidin-1-yl)methanone]
- intrinsic agonist activity at rmGlu5 (rmGlu5): have no effect on mGlu5 alone

Compound: CNc1ncc(C#Cc2ccccc2)cn1 [MPPA, N-methyl-5-(phenylethynyl)pyrimidin-2-amine]
- intrinsic agonist activity at rmGlu5 (rmGlu5): have no effect on mGlu5 alone

Compound: O=C(c1ccc(F)cc1)N1CCC[C@H](c2nc(-c3cccs3)no2)C1 [(S)-FTOPM, (S)-(4-fluorophenyl)(3-(3-(thiophen-2-yl)-1,2,4-oxadiazol-5-yl)piperidin-1-yl)methanone]
- intrinsic agonist activity at rmGlu5 (rmGlu5): display intrinsic agonist activity at moderate to high concentrations

- PAM response at the F585I/rmGlu5 mutant (F585I/rmGlu5): but not VU29 is lost
- PAM response at the A809V/rmGlu5 mutant (A809V/rmGlu5): is lost
Compound: O=C(Nc1cc(-c2ccccc2)nn1-c1ccccc1)c1ccc([N+](=O)[O-])cc1 [VU-29, 4-nitro-N-(1,3-diphenyl-1H-pyrazol-5-yl)benzamide, reference compound]

Compound: CCCCOc1ccc(C(=O)Nc2ccc(F)cc2F)cc1 [VU0357121, 4-butoxy-N-(2,4-difluorophenyl)benzamide]
- effect on glutamate concentration-response curve at mGlu1 (rat mGlu1): weak inhibition of glutamate responses at mGlu1
- potentiation of response to suboptimal (EC20) glutamate (rat mGlu5 [2]): potentiated the response to glutamate at submicromolar concentrations
- modulation of agonist response (PAM activity) at mGlu8 (rat mGlu8): does not have PAM activity
- inhibition of the effect of EC80 glutamate on mGlu5 (rat mGlu5 [1]): did not inhibit the effect of glutamate on mGlu5
- PAM response at the F585I/rmGlu5 mutant (F585I/rmGlu5): had no effect on its function
- modulation of agonist response (PAM activity) at mGlu3 (rat mGlu3): does not have PAM activity
- modulation of agonist response (PAM activity) at mGlu4 (rat mGlu4): does not have PAM activity
- increase in potency over the HTS hit (rat mGlu5 [3]; versus VU0040237): 10 fold
- modulation of agonist response (PAM activity) at mGlu7 (rat mGlu7): does not have PAM activity
- modulation of agonist response (PAM activity) at mGlu6 (human mGlu6): does not have PAM activity
- modulation of agonist response (PAM activity) at mGlu2 (rat mGlu2): does not have PAM activity
- PAM response at the A809V/rmGlu5 mutant (A809V/rmGlu5): inhibited the ability of VU0357121 to shift the glutamate concentration−response curve; also recorded: led to an inhibition of VU0357121 activity

Compound: CCCCOc1ccc(C(=O)Nc2ccc(Cl)cn2)cc1 [VU0125936, 4-butoxy-N-(5-chloropyridin-2-yl)benzamide]
- potentiation of response to suboptimal (EC20) glutamate (rat mGlu5 [2]): potentiated the response to glutamate at submicromolar concentrations
- EC50 (rat mGlu5 [3]): 664 nM

Compound: CCCCOc1ccc(C(=O)Nc2ccccc2F)cc1 [VU0040237, 4-butoxy-N-(2-fluorophenyl)benzamide]
- potentiation of response to suboptimal (EC20) glutamate (rat mGlu5 [2]): potentiated the response to glutamate at submicromolar concentrations
- EC50 (rat mGlu5 [3]): 350 nM

Compound: CCCCOc1ccc(C(=O)Nc2c(F)cccc2F)cc1 [VU0365396, 4-butoxy-N-(2,6-difluorophenyl)benzamide]
- solubility (Solubility in assay): limitations with solubility precluded studies with higher concentrations
- effect of VU0365396 on CPPHA-induced potentiation (rat mGlu5 [4]): had no effect on CPPHA-induced potentiation of mGlu5 responses; also recorded: has no effect on CPPHA activity
- effect of VU0365396 on the VU0357121 CRC (rat mGlu5 [4]): induced a parallel rightward shift in the VU0357121 CRC; also recorded: induces a parallel rightward shift in the VU0357121 concentration−response curve
- inhibition of VU0357121 PAM activity (rat mGlu5 [5]): caused the most robust inhibition; also recorded: induces the most robust inhibition of VU0357121 effects

- EC50 (rat mGlu5 [3]): 1300 nM
Compound: CCCOc1ccc(C(=O)Nc2ccc(Cl)cn2)cc1 [VU0001850, N-(5-chloropyridin-2-yl)-4-propoxybenzamide]
- potentiation of response to suboptimal (EC20) glutamate (rat mGlu5 [2]): potentiated the response to glutamate at submicromolar concentrations
